Experimental findings from ChEMBL document CHEMBL1141116, “Synthesis and structure-activity relationship of the first nonpeptidergic inverse agonists for the human cytomegalovirus encoded chemokine receptor US28” (J Med Chem, 2005) are described below.

Structures are written as SMILES.

Broadly, the IC50 is the concentration at which inhibition is half-maximal. A higher IC50 goes with weaker potency in that assay. As usually defined, the EC50 is the concentration that produces a half-maximal response.

Assay [1] addresses T1, G-protein coupled receptor homolog US28 (Human cytomegalovirus (strain AD169) (HHV-5) (Human herpesvirus 5), UniProt P69332).
T1 sequence (P69332 whole entry): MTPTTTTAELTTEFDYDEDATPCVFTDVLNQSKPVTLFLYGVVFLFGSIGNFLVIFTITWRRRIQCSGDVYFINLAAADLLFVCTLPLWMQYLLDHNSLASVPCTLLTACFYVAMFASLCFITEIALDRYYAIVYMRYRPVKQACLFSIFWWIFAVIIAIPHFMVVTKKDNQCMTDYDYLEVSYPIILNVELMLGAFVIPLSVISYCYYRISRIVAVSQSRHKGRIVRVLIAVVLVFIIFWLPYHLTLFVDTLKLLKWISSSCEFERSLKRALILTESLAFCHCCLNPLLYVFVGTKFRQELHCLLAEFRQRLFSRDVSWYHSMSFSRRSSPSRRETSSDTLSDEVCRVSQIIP
Put plainly: Inhibitory concentration against chemokine receptor US28 expressed in COS-7 cells using [125I]-CCL5. Format: cell-based, Human betaherpesvirus 5. The method, boiled down: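 Whole US28-transfected COS-7 cells, 48 h post-transfection, incubated 3 h at 4 °C with 0.3 nM [125I]CCL5 in 50 mM Hepes pH 7.4, 1 mM CaCl2, 5 mM MgCl2, 0.5% BSA ± varying compound concentrations. Four washes at 4 °C with buffer plus 0.5 M NaCl; nonspecific binding with 0.1 μM unlabeled CCL5. IC50 as mean, interval from ≥3 experiments unless noted.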

Assay [2] addresses T1, G-protein coupled receptor homolog US28. Put plainly: Effective concentration against US28-mediated inositol phosphate production in COS-7 cells. Format: functional, cell-based. The method, boiled down: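 COS-7 cells transiently transfected (DEAE-dextran, 2 μg DNA per million cells, pcDEF3-US28); 24 h post-transfection labeled overnight with 2 μCi/ml myo-[2-3H]inositol in inositol-free medium. After 10 min wash, 2 h incubation in DMEM with 25 mM HEPES pH 7.4 and 20 mM LiCl ± varying compound concentrations; stopped with cold 10 mM formic acid, [3H]inositol phosphates isolated by anion exchange, scintillation counted. EC50 as mean, interval from ≥3 experiments.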

For the compound `OC1(c2ccc(Cl)cc2)CCN(CCCCc2ccccc2)CC1`, the IC50 in assay [1] is 14.8 µM. In other words, the double-digit micromolar range.
In turn, `COc1ccc(C2(O)CCN(CCCC(C#N)(c3ccccc3)c3ccccc3)CC2)cc1` had an EC50 in assay [2] of 28.8 µM. Further, the IC50 in assay [1] was 72.4 µM.
The compound `N#CC(CCCN1CCC(O)(c2ccccc2)CC1)(c1ccccc1)c1ccccc1` came in with a concentration giving a half-maximal response (EC50) in assay [2] of 28.2 µM. Further, the IC50 in assay [1] turned out to be 35.5 µM.
The like results for `N#CC(CCCN1CCN(c2ccc(Cl)cc2)CC1)(c1ccccc1)c1ccccc1` were, in that order, greater than 100 µM and greater than 100 µM.
Consider `OC1(c2ccc(Cl)cc2)CCN(CCCOc2ccccc2)CC1`, for which the IC50 in assay [1] stood at 61.7 µM.
With `Cc1ccc(C2(O)CCN(CCCC(C#N)(c3ccccc3)c3ccccc3)CC2)cc1`, in assay [1], the IC50 was found to be 60.3 µM.
For the compound `N#CC(CCCN1CCC(O)(c2ccc(Br)cc2)CC1)(c1ccccc1)c1ccccc1`, in assay [1], it took 19.5 µM to reach half-maximal inhibition (IC50).
`N#CC(CCCN1CCC(O)CC1)(c1ccccc1)c1ccccc1` yielded an EC50 in assay [2] greater than 100 µM. This compound displayed an IC50 in assay [1] greater than 100 µM.
`COc1ccc(C(CCCN2CCC(O)(c3ccc(Cl)cc3)CC2)c2ccccc2)cc1` (configuration not stated) returned an IC50 in assay [1] of 15.5 µM. That is a double-digit micromolar value.
In assay [2], `CCOC(=O)C1CCN(CCCC(C#N)(c2ccccc2)c2ccccc2)CC1` registered an EC50 greater than 100 µM. In assay [1], this compound yielded an IC50 of 34.7 µM.
With `N#CC(CCCN1CCC(O)(c2ccc(Cl)c(Cl)c2)CC1)(c1ccccc1)c1ccccc1`, the midpoint of inhibition in assay [1], the IC50, lay at 38 µM.
The same measure, in the same setting: the same measure for `OC1(c2ccc(Cl)cc2)CCN(CCCC(c2ccccc2)c2ccc(Cl)c(Cl)c2)CC1` (configuration not stated): 15.8 µM.
As to `N#CC(CCCN1CCC(C(=O)O)CC1)(c1ccccc1)c1ccccc1`, the EC50 in assay [2] is greater than 100 µM. The IC50 in assay [1] was greater than 100 µM.
Turning to `N#CC1(c2ccccc2)CCN(CCCC(C#N)(c2ccccc2)c2ccccc2)CC1`, in assay [2], the EC50 was greater than 100 µM. The same compound registered an IC50 in assay [1] greater than 100 µM.
The compound `N#CC(CCCN1CCC(c2ccc(Cl)cc2)CC1)(c1ccccc1)c1ccccc1` had an EC50 in assay [2] of 13.8 µM.
In assay [2], `Cc1ccccc1C(CCCN1CCC(O)(c2ccc(Cl)cc2)CC1)c1ccccc1` (configuration not stated) yielded an EC50 of 9.8 µM. In assay [1], the IC50 was 5.5 µM.
Compound `OC1(c2ccc(Cl)cc2)CCN(CCCC(c2ccccc2)c2ccc(Cl)cc2)CC1` (configuration not stated) showed an IC50 in assay [1] of 17 µM. In other words, the double-digit micromolar range.
The same measure, in the same setting: in the case of `N#CC(CCCN1CCC(O)(Cc2ccccc2)CC1)(c1ccccc1)c1ccccc1` it was 63.1 µM.
In assay [2], `OC1(c2ccc(Cl)cc2)CCN(CCCC(c2ccccc2)c2ccccc2)CC1` came in with an EC50 of 4.2 µM. The IC50 in assay [1] is 6.5 µM.
For `N#CC(CCCN1CCC(C(N)=O)CC1)(c1ccccc1)c1ccccc1` the same measures were greater than 100 µM and greater than 100 µM.
Regarding `OC1(c2ccc(Cl)cc2)CCN(CCCC(c2ccc(Cl)cc2)c2ccc(-c3ccccc3)cc2)CC1` (configuration not stated), the EC50 in assay [2] is greater than 100 µM. This compound gave an IC50 in assay [1] greater than 100 µM.
Compound `N#CC(CCCN1CCC(=C(c2ccccc2)c2ccccc2)CC1)(c1ccccc1)c1ccccc1` displayed an EC50 in assay [2] greater than 100 µM. In assay [1], this compound had an IC50 greater than 100 µM.
`O=C(CCCN1CCC(O)(c2ccc(Cl)cc2)CC1)c1ccccc1`: the IC50 in assay [1] is greater than 100 µM.
`C[N+]1(CCCC(C#N)(c2ccccc2)c2ccccc2)CCC(O)(c2ccc(Cl)cc2)CC1` (configuration not stated): the EC50 in assay [2] was greater than 100 µM. Further, in assay [1], the IC50 is greater than 100 µM.
For `Cc1ccc(C(CCCN2CCC(O)(c3ccc(Cl)cc3)CC2)c2ccccc2)cc1` (configuration not stated), it took 11.5 µM to reach a half-maximal effect in assay [2] (EC50). Further, it took 30.9 µM to reach half-maximal inhibition in assay [1] (IC50).
`N#CC(CCCN1CC=C(c2ccc(Cl)cc2)CC1)(c1ccccc1)c1ccccc1` registered an EC50 in assay [2] greater than 100 µM. The IC50 in assay [1] was greater than 100 µM.
Take `N#CC(CCCN1CCC(O)(c2ccc(Cl)c(C(F)(F)F)c2)CC1)(c1ccccc1)c1ccccc1`: it took 45.7 µM to reach half-maximal inhibition in assay [1] (IC50).
The compound `OC(CCCN1CCC(O)(c2ccc(Cl)cc2)CC1)c1ccccc1` (configuration not stated) showed an EC50 in assay [2] greater than 100 µM. The compound further gave an IC50 in assay [1] greater than 100 µM.
Consider `CC1(O)CCN(CCCC(C#N)(c2ccccc2)c2ccccc2)CC1`, for which the EC50 in assay [2] was greater than 100 µM. In addition, in assay [1], the IC50 is greater than 100 µM.
On to `OC1(c2ccc(Cl)cc2)CCN(CCCC(c2ccc(Cl)cc2)c2ccc(Cl)cc2)CC1`, for which the IC50 in assay [1] is 17.4 µM.
In assay [1], `Cc1cccc(C(CCCN2CCC(O)(c3ccc(Cl)cc3)CC2)c2ccccc2)c1` (configuration not stated) returned an IC50 of 11.5 µM.
In the case of `CCCCC1(O)CCN(CCCC(C#N)(c2ccccc2)c2ccccc2)CC1`, the EC50 in assay [2] was greater than 100 µM. This compound also yielded an IC50 in assay [1] greater than 100 µM.
For the compound `N#CC(CCCN1CCC(O)(c2ccc(Cl)cc2)CC1)(c1ccccc1)c1ccccc1` [BERLEX COMPOUND], the EC50 in assay [2] is 3.2 µM. In addition, the IC50 in assay [1] was determined as 9.3 µM.
